Test [1] in a line: Selective index, ratio of IC50 for mouse L929 cells to MIC for Staphylococcus aureus ATCC 29213. In a few lines:
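Selectivity index calculated as L929 IC50 (μM) divided by S. aureus MIC (μM).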

Test [2] concerns Staphylococcus aureus. The test can be described thus: Synergistic antibacterial activity against multidrug-resistant Staphylococcus aureus isolate 1749 assessed as fractional Inhibitory concentration index in presence of meropenem by broth microdilution assay. In kind it is functional. In a few lines:
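CLSI broth microdilution run on clinical MRSA isolates with each β-lactam alone, the test agent alone, and the two combined; agents dissolved in DMSO. Growth inhibition was read by eye. FIC index = FIC(compound) + FIC(β-lactam), where each FIC is the MIC in combination divided by the MIC alone. An index ≤0.5 was taken as synergy.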
On the technique in general: In broth dilution the organism is exposed to a series of concentrations in liquid medium.

The subject of test [3] is Staphylococcus aureus. Put plainly: Synergistic antibacterial activity against multidrug-resistant Staphylococcus aureus isolate 1402 in presence of cefuroxime by broth microdilution assay. In kind it is functional. In a few lines: (§1)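 Clinical MRSA isolate panel; compound and β-lactam tested alone and in combination by CLSI broth microdilution, compounds dissolved in DMSO, growth inhibition scored by eye, run in duplicate. FIC index = FIC(compound) + FIC(drug), each the MIC in combination divided by the MIC alone; an index ≤ 0.5 was called synergy.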

Test [4] deals with Staphylococcus aureus. The test can be described thus: Synergistic antibacterial activity against multidrug-resistant Staphylococcus aureus isolate 3332 in presence of amoxicillin by broth microdilution assay. In kind it is functional. In a few lines: (§2)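 CLSI broth microdilution on clinical MRSA isolates. MICs were measured for the β-lactam alone, the test agent alone and the two combined. Compounds were dissolved in DMSO, and growth inhibition was scored by eye. FIC index is the sum, over both agents, of MIC in combination divided by MIC alone. An FIC index ≤0.5 was taken as synergy.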

Test [5] has as its system Staphylococcus aureus. The test can be described thus: Antibacterial activity against multidrug-resistant Staphylococcus aureus isolate 1749 by broth microdilution assay. The format is functional. In a few lines:
(§3)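 Broth microdilution MIC per CLSI guidelines against clinical MRSA isolates, for β-lactams and test compound alone and in combination. Compounds were dissolved in DMSO. Growth was read by eye, in duplicate. FIC index = FIC(compound) + FIC(drug); synergy defined as FIC index ≤0.5.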

Test [6] concerns Staphylococcus aureus. The test can be described thus: Synergistic antibacterial activity against multidrug-resistant Staphylococcus aureus isolate 774 in presence of methicillin by broth microdilution assay. In kind it is functional.
The subject of test [7] is Staphylococcus aureus. The test can be described thus: Synergistic antibacterial activity against multidrug-resistant Staphylococcus aureus isolate 1449 in presence of amoxicillin by broth microdilution assay. The format is functional. In a few lines: as §1
The test system of test [8] is Staphylococcus aureus. Put plainly: Antibacterial activity against multidrug-resistant Staphylococcus aureus isolate 2516 by broth microdilution assay. In kind it is functional. In a few lines: as §3
For test [9], the system named is Staphylococcus aureus. The test can be described thus: Synergistic antibacterial activity against multidrug-resistant Staphylococcus aureus isolate 3589 assessed as fractional Inhibitory concentration index in presence of meropenem by broth microdilution assay. In kind it is functional.
The test system of test [10] is Staphylococcus aureus. Put plainly: Synergistic antibacterial activity against multidrug-resistant Staphylococcus aureus isolate 1449 in presence of cloxacillin by broth microdilution assay. In kind it is functional. In a few lines:
as §1

In test [11] the test system is Staphylococcus aureus. Put plainly: Antibacterial activity against Staphylococcus aureus ATCC 29213 harboring FtsZ 32 mutation after 20 hrs. In kind it is functional. The conditions noted are these: ATCC 29213, 20 h. In a few lines:
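Broth microdilution MIC per CLSI guidelines, compounds dissolved in DMSO. Resistant mutants were selected by serial passage of ATCC 29213 in LB at 37 °C with shaking at 250 rpm. Each 20 h culture started at half the MIC, and the concentration was doubled at each transfer. Growth inhibition was read by eye, in duplicate.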

Test [12] concerns Staphylococcus aureus. Put plainly: Synergistic antibacterial activity against multidrug-resistant Staphylococcus aureus isolate 2728 assessed as fractional Inhibitory concentration index in presence of methicillin by broth microdilution assay. In kind it is functional.
For test [13], the system named is Staphylococcus aureus. Put plainly: Synergistic antibacterial activity against multidrug-resistant Staphylococcus aureus isolate 3589 in presence of methicillin by broth microdilution assay. The format is functional.
For test [14], the system named is Staphylococcus aureus. Put plainly: Synergistic antibacterial activity against multidrug-resistant Staphylococcus aureus isolate 3589 in presence of cefuroxime by broth microdilution assay. In kind it is functional.
Test [15] relates to Staphylococcus aureus. The test can be described thus: Synergistic antibacterial activity against multidrug-resistant Staphylococcus aureus isolate 200 in presence of meropenem by broth microdilution assay. The format is functional. In a few lines:
as §1

The subject of test [16] is Staphylococcus aureus. Put plainly: Synergistic antibacterial activity against multidrug-resistant Staphylococcus aureus isolate 254 in presence of amoxicillin by broth microdilution assay. The format is functional. In a few lines:
as §2

Test [17] concerns Staphylococcus aureus. Put plainly: Synergistic antibacterial activity against multidrug-resistant Staphylococcus aureus isolate 256 in presence of cefuroxime by broth microdilution assay. The format is functional. In a few lines: as §2
Test [18] has as its system Staphylococcus aureus. Put plainly: Synergistic antibacterial activity against multidrug-resistant Staphylococcus aureus isolate 3267 in presence of cloxacillin by broth microdilution assay. In kind it is functional. In a few lines:
as §2

Test [19] relates to Staphylococcus aureus. Put plainly: Antibacterial activity against multidrug-resistant Staphylococcus aureus isolate 2224 by broth microdilution assay. In kind it is functional. In a few lines:
as §3

The subject of test [20] is Staphylococcus aureus. The test can be described thus: Synergistic antibacterial activity against multidrug-resistant Staphylococcus aureus isolate 2919 in presence of cefuroxime by broth microdilution assay. In kind it is functional. In a few lines:
as §2

Test [21] relates to Staphylococcus aureus. The test can be described thus: Synergistic antibacterial activity against multidrug-resistant Staphylococcus aureus isolate 2224 in presence of methicillin by broth microdilution assay. The format is functional. In a few lines: as §1
For test [22], the system named is Staphylococcus aureus. Put plainly: Synergistic antibacterial activity against multidrug-resistant Staphylococcus aureus isolate 2895 in presence of cloxacillin by broth microdilution assay. In kind it is functional. In a few lines: as §2
Test [23] deals with Staphylococcus aureus. Put plainly: Synergistic antibacterial activity against multidrug-resistant Staphylococcus aureus isolate 256 in presence of amoxicillin by broth microdilution assay. The format is functional. In a few lines: as §2

≈ marks a conversion by molar mass, not a printed value.

Consider `CCCCCCCCCNc1ccc(F)c(C(N)=O)c1F`, for which, in test [1], the “Selectivity Index” value is more than 32. For the same compound, the results for the “fractional inhibitory concentration index (FICI)” value in test [2], in test [9] and in test [12] were 10, 1.5 and 0.2, respectively. Moreover, the MIC stood at 2 µg/mL in test [3]; 8 µg/mL in [4]; 2 µg/mL (≈ 6.7 µM) in [5]; 4 µg/mL in test [6]; 0.5 µg/mL in test [7]; 32 µg/mL (≈ 107 µM) in [8]. The MIC is 0.5 µg/mL in test [10]; 32 µg/mL (≈ 107 µM) in test [11]; 4 µg/mL in test [13]; 2 µg/mL in test [14]; 8 µg/mL in test [15]; 8 µg/mL in test [16]. Further, the MIC stood at 2 µg/mL in test [17]; 1 µg/mL in test [18]; 1020 µg/mL (≈ 3430 µM) in test [19]; 2 µg/mL in test [20]; 2 µg/mL in test [21]; 2 µg/mL in test [22]. For the same compound, the MIC in test [23] stood at 16 µg/mL.

Broadly, the MIC is the lowest concentration that inhibits growth of the organism.
